Among the data in ChEMBL document CHEMBL1136581, “Synthesis of dopamine transporter selective 3-[2-(diarylmethoxyethylidene)]-8-alkylaryl-8-azabicyclo[3.2.1]octanes” (Bioorg Med Chem Lett, 2003) are Ki and Ratio values, retold here.

For test [1], the target named is Sodium-dependent serotonin transporter (Rattus norvegicus, UniProt P31652). Nature of the test: Binding affinity at serotonin transporter from rat caudate-putamen tissue by [3H]WIN-35428 displacement. Type of test: tissue-based. In a few lines: (§1)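 Compounds were tested as oxalate salts. Ki values are the mean ± SEM of three experiments, each run in triplicate.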
Sequence of Sodium-dependent serotonin transporter (P31652 whole entry): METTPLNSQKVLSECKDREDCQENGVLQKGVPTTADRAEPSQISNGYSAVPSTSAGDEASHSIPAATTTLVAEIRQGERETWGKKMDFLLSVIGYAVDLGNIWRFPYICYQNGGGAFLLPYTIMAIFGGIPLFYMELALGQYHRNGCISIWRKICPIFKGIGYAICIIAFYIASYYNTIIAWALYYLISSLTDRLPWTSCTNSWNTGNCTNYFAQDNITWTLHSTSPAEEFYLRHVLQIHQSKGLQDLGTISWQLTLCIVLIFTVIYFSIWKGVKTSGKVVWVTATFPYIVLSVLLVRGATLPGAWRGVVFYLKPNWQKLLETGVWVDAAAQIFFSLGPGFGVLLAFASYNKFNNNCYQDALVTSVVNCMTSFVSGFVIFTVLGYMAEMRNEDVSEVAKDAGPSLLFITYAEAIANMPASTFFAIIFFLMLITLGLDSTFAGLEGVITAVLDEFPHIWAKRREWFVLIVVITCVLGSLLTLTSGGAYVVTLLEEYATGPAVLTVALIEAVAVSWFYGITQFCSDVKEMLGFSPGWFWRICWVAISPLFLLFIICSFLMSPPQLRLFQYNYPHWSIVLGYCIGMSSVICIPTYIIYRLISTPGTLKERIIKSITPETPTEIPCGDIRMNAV

Test [2] deals with Sodium-dependent dopamine transporter (Rattus norvegicus, UniProt P23977). Briefly: Binding affinity at dopamine transporter from rat caudate-putamen tissue by [3H]WIN-35428 displacement. In a few lines:
as §1

Test [3] concerns the target Monoamine transporters; serotonin & dopamine (Rattus norvegicus) (UniProt P31652+P23977). Briefly: Binding affinity towards serotonin transporter compared to dopamine transporter. Type of test: protein assay.

Sequence of Monoamine transporters; serotonin & dopamine (Rattus norvegicus) (P23977 whole entry, looked up): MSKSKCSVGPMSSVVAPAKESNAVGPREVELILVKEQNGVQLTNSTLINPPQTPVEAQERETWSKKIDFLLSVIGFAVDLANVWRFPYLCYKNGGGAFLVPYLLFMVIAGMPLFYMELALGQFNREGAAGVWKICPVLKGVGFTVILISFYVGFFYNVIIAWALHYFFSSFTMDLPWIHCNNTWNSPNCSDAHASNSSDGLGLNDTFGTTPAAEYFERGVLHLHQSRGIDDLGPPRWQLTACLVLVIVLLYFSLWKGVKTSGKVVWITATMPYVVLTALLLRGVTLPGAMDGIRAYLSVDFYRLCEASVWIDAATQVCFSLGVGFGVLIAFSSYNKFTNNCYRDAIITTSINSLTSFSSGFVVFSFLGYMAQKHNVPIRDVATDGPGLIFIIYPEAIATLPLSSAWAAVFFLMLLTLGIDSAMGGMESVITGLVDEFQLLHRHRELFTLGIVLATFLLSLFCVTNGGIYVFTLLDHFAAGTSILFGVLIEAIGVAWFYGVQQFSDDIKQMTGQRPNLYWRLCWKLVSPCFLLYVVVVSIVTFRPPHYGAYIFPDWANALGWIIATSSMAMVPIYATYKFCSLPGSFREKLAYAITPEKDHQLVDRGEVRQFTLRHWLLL
Sequence of Monoamine transporters; serotonin & dopamine (Rattus norvegicus) (P31652 whole entry, looked up): as the sequence (P31652 whole entry) above
Sequence of Sodium-dependent dopamine transporter (P23977 whole entry): as the sequence (P23977 whole entry, looked up) above

By Ki is commonly meant a dissociation constant, usually derived from enzyme kinetics or from competition with a known ligand. Higher therefore signals a looser hold on the target. Take `Clc1ccc(C(OCCC2CC3CCC(C2)N3Cc2ccccc2)c2ccccc2)cc1` (configuration not stated): the inhibition constant (Ki) in test [1] came to 1940 nM; in test [2] it was 82 nM. Also, in test [3], the Ratio was found to be 24.
For the compound `c1ccc(CCCN2[C@@H]3CC[C@H]2C[C@@H](CCOC(c2ccccc2)c2ccccc2)C3)cc1`, the Ki in test [1] turned out to be 750 nM; in test [2], 18 nM. Also, the Ratio in test [3] was determined as 42.
For the compound `Clc1ccc(C(OCCC2CC3CCC(C2)N3CCCc2ccccc2)c2ccccc2)cc1` (configuration not stated), the Ki in test [1] is 374 nM; in test [2], 30 nM. The Ratio in test [3] is 12.
For `Fc1ccc(C(OCC[C@H]2C[C@H]3CC[C@@H](C2)N3CCCc2ccccc2)c2ccc(F)cc2)cc1`, the Ki in test [1] was 175 nM; in test [2] it was 7.4 nM.
Take `CN1C2CCC1CC(CCOC(c1ccccc1)c1ccc(Cl)cc1)C2` (configuration not stated): the Ki in test [1] is 3430 nM. For the same compound, in test [3], the Ratio turned out to be 71.
As to `Fc1ccc(C(OCCC2CC3CCC(C2)N3Cc2ccccc2)c2ccc(F)cc2)cc1` (configuration not stated), the Ki was 1430 nM in test [1] and 5.7 nM in test [2]. In addition, the Ratio in test [3] stood at 251.
`c1ccc(CN2C3CCC2CC(CCOC(c2ccccc2)c2ccccc2)C3)cc1` (configuration not stated) registered a Ki in test [1] of 4780 nM. Moreover, the Ratio in test [3] was determined as 48.
Take `Fc1ccc(C(OCC=C2CC3CCC(C2)N3CCCc2ccccc2)c2ccc(F)cc2)cc1`: the Ki was determined as 562 nM in test [1] and 3.7 nM in test [2]. Further, the Ratio in test [3] came out at 152.
As for `Clc1ccc(C(OCCC2CC3CCC(C2)N3CCCc2ccccc2)c2ccc(Cl)cc2)cc1` (configuration not stated), the values for the Ki in test [1] and in test [2] were 177 nM and 50 nM, respectively. The Ratio in test [3] amounted to 4.
`CN1[C@@H]2CC[C@H]1C[C@@H](CCOC(c1ccccc1)c1ccccc1)C2`: the Ki in test [1] amounted to 14100 nM; in test [2], 58 nM. Further, in test [3], the Ratio is 243.
With `CN1C2CCC1CC(CCOC(c1ccc(Cl)cc1)c1ccc(Cl)cc1)C2` (configuration not stated), the Ki is 1160 nM in test [1] and 18 nM in test [2]. Also, the Ratio in test [3] was 64.
The compound `Fc1ccc(C(OCC=C2CC3CCC(C2)N3Cc2ccccc2)c2ccc(F)cc2)cc1` gave a Ki in test [1] of 2220 nM. Also, the Ratio in test [3] is 281.
`Oc1ccc(CN2C3CCC2CC(CCOC(c2ccc(F)cc2)c2ccc(F)cc2)C3)cc1` (configuration not stated): the inhibition constant Ki in test [1] is 809 nM; in test [2], 30 nM. For the same compound, the Ratio in test [3] is 27.
Consider `Clc1ccc(C(OCCC2CC3CCC(C2)N3Cc2ccccc2)c2ccc(Cl)cc2)cc1` (configuration not stated), for which the Ki in test [1] worked out at 822 nM; in test [2], 91 nM. Also, in test [3], the Ratio is 9.
For `C(COC(c1ccccc1)c1ccccc1)=C1CC2CCC(C1)N2Cc1ccccc1` the same measures were 5420 nM, 48 nM and 113.
For `CN1C2CCC1CC(CCOC(c1ccc(F)cc1)c1ccc(F)cc1)C2` (configuration not stated) the same measures were 2470 nM, 31 nM and 80.
Take `Oc1cccc(CN2C3CCC2CC(CCOC(c2ccc(F)cc2)c2ccc(F)cc2)C3)c1` (configuration not stated): the Ki came to 651 nM in test [1] and 20 nM in test [2]. Moreover, in test [3], the Ratio came out at 33.
